High-throughput results from PubChem BioAssay.
Sampled rows, rich in hits. Any-hit rate of the full collection: about 4.8%.
FLuc inhib CS – firefly luciferase enzyme inhibitors, primary screen, artefact control for luciferase-based inhibitor screens, biochemical, luminescence, ATPLite; 10 min; Luciferin 4-monooxygenase (Photinus pyralis), P08659; inhibition, % at 10 µM; 1.5% of 200,000 active;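 active = inhibition above about 50% when tested at 10 µM, limit read from the data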
Target sequence (P08659 whole entry, looked up): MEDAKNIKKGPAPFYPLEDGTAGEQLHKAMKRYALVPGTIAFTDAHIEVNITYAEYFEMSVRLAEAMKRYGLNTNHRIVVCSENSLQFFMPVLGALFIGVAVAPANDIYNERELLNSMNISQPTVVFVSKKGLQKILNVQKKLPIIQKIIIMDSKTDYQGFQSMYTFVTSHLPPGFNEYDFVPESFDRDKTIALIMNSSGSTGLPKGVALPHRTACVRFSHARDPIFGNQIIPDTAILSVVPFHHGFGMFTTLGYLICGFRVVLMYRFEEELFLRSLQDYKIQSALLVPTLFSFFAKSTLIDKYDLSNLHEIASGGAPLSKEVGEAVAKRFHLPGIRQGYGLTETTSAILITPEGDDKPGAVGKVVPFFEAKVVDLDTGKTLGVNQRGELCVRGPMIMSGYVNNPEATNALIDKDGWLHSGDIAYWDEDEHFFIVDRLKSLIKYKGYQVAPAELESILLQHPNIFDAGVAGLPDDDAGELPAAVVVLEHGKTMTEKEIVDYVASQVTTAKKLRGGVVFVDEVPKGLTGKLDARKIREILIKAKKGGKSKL
APP 5'UTR act – activators of APP 5'UTR luciferase reporter, primary screen, SH-SY5Y cells; 1% of 190,000 active; SH-SY5Y APP 5'UTR luciferase reporter, luminescence; zero percent = DMSO vehicle wells; activation, % at 2 µM; AID 1276, 2008;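 active = activation above a set limit, based on mean plus 3 SD of controls, cut at about 140% in these data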
APP transl inh – inhibitors of APP translation via 5'UTR reporter, primary screen, APP 5'UTR luciferase, SH-SY5Y cells. SH-SY5Y APP 5'UTR-luciferase reporter, luminescence. inhibition, % at 2 µM. 0.82% of 190,000 active. AID 1285, 2008;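 active = inhibition above a set limit, derived from the sample mean plus 3 SD, cut at about 45% in these data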
STAT1 activator – STAT1 signaling activators, primary screen, cell-based, HTS, luciferase reporter; 2.6% of 200,000 active; NIH 3T3 STAT1-luciferase reporter, IFN-gamma, luminescence; 100% = IFN-gamma alone, no compound; AID 932, 2007; activation (% of control), % at 5.5 µM;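 active = activation above the screen-wide mean activation plus 3 SD, cut at about 130% in these data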
FLuc stim CS – FLuc activators, initial screening, artefact control for FLuc-dependent activation tests, biochemical, ATPlite luminescence; Luciferin 4-monooxygenase (Photinus pyralis), P08659; ATPlite luciferase biochemical, 10 min; 0 = ATP-free wells, 1 = DMSO control; AID 1027, 2008; 200,000 tested, under 10 active; activation factor at 10 µM;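 active = luciferase activation factor, scaled between plate controls, of at least 2 with compound at 10 µM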
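Material: luciferase plus luciferin reagent, cell-free. Medium: PBS buffer for ATP. Also added: ATP substrate, dispensed from a 10.24 µM working solution in PBS. Doses: test compounds dosed from 2 mM stocks in 100% DMSO. Incubation: 10 min post-reagent at room temperature. Technique: light output (luminescence). Read-out basis: luminescence gain marking luciferase activators.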
NF-kB neuron act – activators of NF-kB expression in neurons, primary screen, cell-based, HTS; human neuronal cells, NF-kB reporter expression; hits give high values; fold change at 12.5 µM; 1.6% of 190,000 active; in the data active = fold change above about 3.3
Of the large screens only hits and unclear results are named; the others gave an inactive call.

COc1ccc(C(=O)Nc2cc(OC)c(Cl)cc2OC)cc1	none
Cn1c(N=NC(=O)c2ccccc2)c(O)c2ccccc21	FLuc inhib CS 86.3, STAT1 activator 142.9
CC(C)CN1C2CCCC1CC(NC(=S)NCc1ccco1)C2 (configuration not stated)	none
CCn1c(C)nc2cc(C(=O)N/N=C/c3cccc(O)c3O)ccc21	FLuc inhib CS 66.3
CCN(CC)c1ccc2cc(NC(=O)CCC(=O)O)c(=O)oc2c1	APP transl inh 52
COc1ccc2cc(C(=O)C3CCCN(C(=O)c4cc5nc(C)cc(C)n5n4)C3)ccc2c1 (configuration not stated)	none
O=C(CNc1cc(S(=O)(=O)N2CCOCC2)ccc1N1CCCC1)NCc1ccco1	none
O=C1C(=Cc2cccs2)C(=O)c2ccccc21	FLuc inhib CS 53
O=C(OCc1ccccc1F)c1ccc2c(c1)-c1ccccc1C2=O	NF-kB neuron act 4.13
CN(C)c1ccccc1C(=O)c1ccccc1N(C)C	APP transl inh 91, STAT1 activator 132
O=C(Nc1cccnc1)c1cccs1	none
CCCCN(Cc1ccccc1)S(=O)(=O)c1ccc2[nH]c(=O)oc2c1	APP transl inh 49
Cc1ccc(C(=O)NCC(=O)OCC(=O)c2ccc3c(c2)NC(=O)CO3)cc1	none
O=C(CSc1cccc2cccnc12)N1CCCC1	NF-kB neuron act 5.05
COc1cc(C=O)ccc1OCCCCOc1ccccc1[N+](=O)[O-]	none
CCCCN(CC)C(=O)c1cc2cc3ccc(OC)cc3nc2o1	none
O=C(Nc1ccccc1)Nc1cccc(Cl)c1	none
O=C1CCCc2nc3c(cc21)C(O)Oc1ccccc1-3 (configuration not stated)	none (no result: NF-kB neuron act)
Fc1ccc(-n2nnc(-c3cccnc3Cl)n2)cc1	FLuc inhib CS 65.6, APP 5'UTR act 148.9, STAT1 activator 143.5, NF-kB neuron act 5.8
Cc1ccc(NC(=O)c2cc(NC(=O)c3ccco3)ccc2N2CCOCC2)cc1	none
Cc1ccccc1Nc1scc(-c2ccc(Cl)cc2)[n+]1-c1ccccc1C	none
COc1ccc2nc(NC(C)=O)sc2c1	STAT1 activator 139
C/C(=N\Nc1ccc(C(=O)O)cc1)c1ccc(-n2ccnc2)cc1	STAT1 activator 138
Cc1ccc2nc(-c3ccccc3)nc(SC(C)C(=O)NCc3cccs3)c2c1 (configuration not stated)	NF-kB neuron act 5.03
Cc1ccccc1-n1c(C)cc(/C=C(\C#N)C(=O)NCC2CCCO2)c1C (configuration not stated)	FLuc inhib CS 75.2, STAT1 activator 149.3
Cc1ccnc(SCc2nc3ccccc3s2)n1	STAT1 activator 130
O=C(COc1ccc2c(c1)CCC2)NCc1ccc(Cl)cc1	none
O=C(/C=C/c1cccs1)Nc1nc(-c2ccccc2)cs1	none
CSc1nnc(-c2cc3ccccc3cc2O)n1C	none
CN(C(=O)COC(=O)CCc1c[nH]c2ccccc12)C(c1ccccc1)c1ccccc1	none
COc1cc(-c2nc3ccc(N4CCN(C)CC4)cc3[nH]2)cc(OC)c1OC	none
C=CCOc1c(Cl)cc(CNc2ccc(C)c(Cl)c2)cc1OC	APP transl inh 91.1
O=C(N/N=C/c1ccccc1F)NC1CCCCC1	STAT1 activator 130.5
COc1ccc(OC)c(NC(=O)NCCc2cccc(Cl)c2)c1	none
Nc1c(C(=O)c2ccc(Cl)cc2)sc2nc3c(cc12)CCC3	APP 5'UTR act 135
Cc1nc2ccc(NC(=O)CCS(=O)(=O)c3ccccc3)cc2s1	none
O=C(Oc1ccc(-c2ccccc2)cc1)N1CCCCC1	STAT1 activator 130.5, NF-kB neuron act 7
O=C(NC1CCCCC1)C(c1ccccc1)N(C(=O)Cc1ccsc1)c1ccccc1 (configuration not stated)	none
CCCN1C(=O)/C(=C/c2ccc(N3CCCC3)c(C)c2)NC1=S	none
CC(NC(=O)c1cccs1)c1nnc(SCc2ccc(Cl)cc2Cl)n1C (configuration not stated)	none
CC1=CC(C)(C)N(S(=O)(=O)c2ccc(C)cc2)c2cc(C)ccc21	APP transl inh 96, NF-kB neuron act 4.4
COc1ccc(NC(=S)c2ccncc2)cc1	none
CCN(CC)c1ccc2cc(C(C)=O)c(=O)oc2c1	none
COc1ccc(OCC(=O)N/N=C(\C)c2ccc(OC)cc2)cc1	none
CCCCOC(=O)c1ccc(NC(=O)/C=C/c2cccs2)cc1	none
CCc1ccc(CCC(=O)Nc2ncc(Cc3ccccc3Cl)s2)o1	APP transl inh 71
O=C(Cc1cn2ccsc2n1)NCc1ccccc1	none
Cc1ccc(S(=O)(=O)CCc2nc3ccccc3[nH]2)cc1	none
CCCCOc1ccc2c(c1)/C(=C(\C(Cl)=C(Cl)Cl)[N+](=O)[O-])N2	none
Cc1c(C2C(C#N)=C(N)N(c3cccc([N+](=O)[O-])c3)C3=C2C(=O)CCC3)cnn1C (configuration not stated)	none
CN(C)C(=S)N=Nc1[nH]c2ccccc2c1O	STAT1 activator 176
Nc1ccc2nc(SCc3cccc(F)c3)sc2c1	NF-kB neuron act 6.11
COc1cccc(C2CC(c3ccccc3OC)n3nc(N)nc3N2)c1 (configuration not stated)	none
Fc1ccc(-n2nnc(-c3nccs3)n2)cc1	FLuc inhib CS 75.5, APP 5'UTR act 147.9, NF-kB neuron act 4.71
COc1ccc(N2CCN(C(=O)Cn3c(=O)[nH]c4ccccc4c3=O)CC2)cc1	none
Nn1c(SCc2ccccc2)nnc1-c1ccccn1	STAT1 activator 131
Cc1ccc(-n2nc(CN3CCOCC3)c(-c3ccccc3)c2N)c(C)c1	none
O=C(COc1ccc(Br)cc1Br)NC(=O)NC1CCCC1	STAT1 activator 142, NF-kB neuron act 3.4
CCC(C)c1ccccc1NC(=O)C(C)N(C)Cc1cccc(OC)c1 (configuration not stated)	none
O=c1cc(CN2CCc3ccccc3C2)nc2sccn12	NF-kB neuron act 3.53
O=C(NC1CCCCCCC1)NC1CCCCC1	STAT1 activator 132
Cc1cc(C)c2cc(C=O)c(Cl)nc2c1	APP transl inh 93
